Laboratory results reported in ChEMBL document CHEMBL1158789, “Sesquiterpenes from the red alga Laurencia tristicha” (J Nat Prod, 2005).
Converted amounts (≈) assume the structure as drawn.

How the values were obtained:
Format in all cases: functional, cell-based
[1] = test system: A549; assay: Cytotoxicity against human A549 cells by MTT assay
In short: (§1)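 Human tumour lines (A549 lung adenocarcinoma, BGC-823 stomach cancer, Bel 7402 hepatoma, HCT-8 colon cancer, HeLa) were exposed to the compounds and viability was read by MTT. Potency was expressed as IC50 in μg/mL.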

[2] = test system: BGC-823; assay: Cytotoxicity against human BGC823 cells by MTT assay; in short: as §1
[3] = test system: Bel-7402; assay: Cytotoxicity against human Bel7402 cells by MTT assay; in short: as §1
[4] = test system: HCT-8; assay: Cytotoxicity against human HCT8 cells by MTT assay; in short: as §1
[5] = test system: HeLa; assay: Cytotoxicity against human HeLa cells by MTT assay; in short: as §1

Compound: CC1(C)[C@]23C[C@H](Br)[C@@](C)(Cl)C[C@@H]2O[C@]1(Br)[C@H](O)[C@H]1O[C@]13C [JOHNSTONOL]
- IC50 [1]: > 10 µg/mL
- IC50 [2]: > 10 µg/mL
- IC50 [3]: > 10 µg/mL
- IC50 [4]: > 10 µg/mL
- IC50 [5]: > 10 µg/mL

Compound: C=C1[C@]2(C)CC[C@@]1(C)c1cc(Br)c(C)cc1O2
- IC50 [1]: > 10 µg/mL
- IC50 [2]: > 10 µg/mL
- IC50 [3]: > 10 µg/mL
- IC50 [4]: > 10 µg/mL
- IC50 [5]: > 10 µg/mL

Compound: Cc1ccc([C@]2(C)CC[C@H](C(C)(C)O)O2)cc1
- IC50 [1]: > 10 µg/mL
- IC50 [2]: > 10 µg/mL
- IC50 [3]: > 10 µg/mL
- IC50 [4]: > 10 µg/mL
- IC50 [5]: > 10 µg/mL

Compound: Cc1cc2c(cc1Br)[C@]1(C)CC[C@H](C)[C@]1(C)O2 [APLYSIN]
- IC50 [1]: > 10 µg/mL
- IC50 [2]: > 10 µg/mL
- IC50 [3]: > 10 µg/mL
- IC50 [4]: > 10 µg/mL
- IC50 [5]: > 10 µg/mL

Compound: Cc1ccc([C@]2(C)CC[C@@H](C(C)(C)O)O2)cc1
- IC50 [1]: > 10 µg/mL
- IC50 [2]: > 10 µg/mL
- IC50 [3]: > 10 µg/mL
- IC50 [4]: > 10 µg/mL
- IC50 [5]: > 10 µg/mL

Compound: C=C1[C@](C)(O)CC[C@@]1(C)c1ccc(C)c(O)c1
- IC50 [1]: > 10 µg/mL
- IC50 [2]: > 10 µg/mL
- IC50 [3]: > 10 µg/mL
- IC50 [4]: > 10 µg/mL
- IC50 [5]: > 10 µg/mL

Compound: CC(C)=CCCC(C)(O)c1ccc(C)cc1 (stereo not given) [GOSSONOROL]
- IC50 [1]: > 10 µg/mL
- IC50 [2]: > 10 µg/mL
- IC50 [3]: > 10 µg/mL
- IC50 [4]: > 10 µg/mL
- IC50 [5]: > 10 µg/mL

Compound: C=C1[C@](C)(O)CC[C@@]1(C)c1ccc(C)cc1O
- IC50 [1]: > 10 µg/mL
- IC50 [2]: > 10 µg/mL
- IC50 [3]: > 10 µg/mL
- IC50 [4]: > 10 µg/mL
- IC50 [5]: > 10 µg/mL

Compound: Cc1cc2c(cc1Br)[C@]1(C)CC[C@H](C)[C@]1(CO)O2 [APLYSINOL]
- IC50 [1]: > 10 µg/mL
- IC50 [2]: > 10 µg/mL
- IC50 [3]: > 10 µg/mL
- IC50 [4]: > 10 µg/mL
- IC50 [5]: > 10 µg/mL

Compound: Cc1cc2c(cc1O)C[C@]1(CC[C@@H]3C[C@@]31C)O2
- IC50 [1]: > 10 µg/mL
- IC50 [2]: > 10 µg/mL
- IC50 [3]: > 10 µg/mL
- IC50 [4]: > 10 µg/mL
- IC50 [5]: > 10 µg/mL

Compound: Cc1ccc([C@]2(C)CC[C@@H]3C[C@@]32C)cc1O
- IC50 [1]: > 10 µg/mL
- IC50 [2]: > 10 µg/mL
- IC50 [3]: > 10 µg/mL
- IC50 [4]: > 10 µg/mL
- IC50 [5]: > 10 µg/mL

Compound: Cc1ccc(C(C)(O)C/C=C/C(C)(C)O)cc1 (stereo not given)
- IC50 [1]: > 10 µg/mL
- IC50 [2]: > 10 µg/mL
- IC50 [3]: > 10 µg/mL
- IC50 [4]: > 10 µg/mL
- IC50 [5]: > 10 µg/mL

Compound: C=C1[C@](C)(O)CC[C@@]1(C)c1ccc(C)cc1
- IC50 [1]: > 10 µg/mL
- IC50 [2]: > 10 µg/mL
- IC50 [3]: > 10 µg/mL
- IC50 [4]: > 10 µg/mL
- IC50 [5]: > 10 µg/mL

Compound: Cc1cc(O)c([C@]2(C)CC[C@@H]3C[C@@]32C)cc1-c1cc([C@]2(C)CC[C@@H]3C[C@@]32C)c(O)cc1C [LAUREBIPHENYL]
- IC50 [1]: 1.68 µg/mL (≈ 3.9 µM)
- IC50 [2]: 1.22 µg/mL (≈ 2.83 µM)
- IC50 [3]: 1.91 µg/mL (≈ 4.44 µM)
- IC50 [4]: 1.77 µg/mL (≈ 4.11 µM)
- IC50 [5]: 1.61 µg/mL (≈ 3.74 µM)
